IC50, ED50 and LD50 data for 59 molecules are collected here from ChEMBL document CHEMBL1126800, “Preparation of substituted N-phenyl-4-aryl-2-pyrimidinamines as mediator release inhibitors” (J Med Chem, 1993).

The species entered for the first data set is Homo sapiens. Description: In vitro inhibition of histamine release from human basophils. Format: functional, organism-based.
Settings: not given
Summed up: (§1)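 Human basophils separated from leukocytes were incubated with test compound, then challenged with anti-IgE or antigen (Lichtenstein method). Histamine release was measured against controls and blanks. IC50 is the concentration lowering histamine release by 50%.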
Broadly, the IC50 is the point on the concentration scale where inhibition reaches its midpoint. Read a low IC50 as greater potency in that assay. In the case of `c1ccc(Nc2nccc(-c3cccnc3)n2)cc1`, the IC50 was determined as 1300 nM. On the same count and under the same terms, the figure for `c1cc(Nc2nccc(-c3ccncc3)n2)cc(-n2ccnc2)c1` is 3900 nM.

The data set is the same for the next values; noted with them: Homo sapiens.
`c1ccc(-c2ccnc(Nc3cccc(-n4ccnc4)c3)n2)nc1` came in with a concentration for half-maximal inhibition (IC50) of 300 nM. `Cc1cc(-c2ccncc2)nc(Nc2ccc(N(C)C)cc2)n1` displayed an IC50 above 24000 nM. Molecule `COc1cccc(Nc2nccc(-c3cccnc3)n2)c1` displayed a concentration for half-maximal inhibition (IC50) of 300 nM. On the same count and under the same terms, the figure for `c1coc(-c2ccnc(Nc3ccc(-n4ccnc4)cc3)n2)c1` is 2200 nM; for `CC(=O)Nc1ccc(Nc2nccc(-c3cccnc3)n2)cc1` it is 3600 nM; for `COc1ccc(Nc2nccc(-c3cccs3)n2)cc1` it is 3900 nM. `c1cc(Nc2nccc(-c3ccco3)n2)cc(OCCn2ccnc2)c1`: half-maximal inhibition (IC50) required 200 nM.

As for `c1ccc(-c2ccnc(Nc3ccc(-n4ccnc4)cc3)n2)nc1`, the concentration for half-maximal inhibition (IC50) came out at 1400 nM. Consider `Clc1cccc(Nc2nccc(-c3cccnc3)n2)c1`, for which the IC50 stood at 1500 nM. Turning to `Cc1cccc(Nc2nccc(-c3ccc(C)s3)n2)c1`, it took 1400 nM to reach half-maximal inhibition (IC50).

`Cc1cc(-c2ccccn2)nc(Nc2ccccc2)n1` showed an IC50 of 26800 nM. The molecule `Fc1cccc(F)c1Nc1nccc(-c2cccnc2)n1` yielded a half-maximal inhibitory concentration (IC50) of 21000 nM.

In turn, `CCc1ccc(Nc2nccc(-c3ccnc4ccccc34)n2)cc1` displayed an IC50 of 4000 nM.

In turn, `c1cc(Nc2nccc(-c3cccnc3)n2)cc(OCCn2ccnc2)c1` had a half-maximal inhibitory concentration (IC50) of 100 nM. In the case of `COc1ccccc1Nc1nccc(-c2cccnc2)n1`, the IC50 was found to be 9800 nM. The same measure, in the same setting: the figure for `COc1ccc(Nc2nccc(-c3ccccn3)n2)cc1` is 8300 nM; for `CCN(CC)CCOc1ccc(Nc2nccc(-c3cccnc3)n2)cc1` it is 200 nM; for `CCc1cccc(Nc2nccc(-c3ccncc3)n2)c1` it is 10600 nM. Regarding `NS(=O)(=O)c1cccc(Nc2nccc(-c3cccnc3)n2)c1`, the midpoint of inhibition, the IC50, lay at 200 nM. `c1ccc(Nc2nccc(-c3c[nH]c4ccccc34)n2)cc1` had an IC50 of 3000 nM. Molecule `CC1CCN(C(=O)COc2ccc(Nc3nccc(-c4ccncc4)n3)cc2)CC1` returned an IC50 of 300 nM. On to `CCOC(=O)c1cccc(Nc2nccc(-c3ccccn3)n2)c1`, for which 3000 nM corresponded to half-maximal inhibition (IC50). As for `CC1CCN(c2ccc(Nc3nccc(-c4cccs4)n3)cc2)CC1`, it took 400 nM to reach half-maximal inhibition (IC50). On the same count and under the same terms, the same measure for `CC1CCN(c2ccc(Nc3nccc(-c4cccnc4)n3)cc2)CC1`: 500 nM; for `CCN(CC)CCOc1cccc(Nc2nccc(-c3ccco3)n2)c1`: 1400 nM. The same measure, in the same setting: the figure for `FC(F)(F)c1cc(Nc2nccc(-c3ccncc3)n2)ccc1-n1ccnc1` is 400 nM; for `c1ccc(Nc2nccc(-c3cccs3)n2)cc1` it is 31700 nM. `CN(C)c1ccc(Nc2nccc(-c3cccnc3)n2)cc1` registered an IC50 of 2800 nM. `COc1ccc(Nc2nccc(-c3ccncc3)n2)cc1` showed a concentration for half-maximal inhibition (IC50) of 4200 nM. In turn, `Cc1cc(C)cc(Nc2nccc(-c3ccco3)n2)c1` gave an IC50 of 700 nM.

For the molecule `CCc1cccc(Nc2nccc(-c3ccccn3)n2)c1`, the IC50 worked out at 1400 nM.

Take `c1cc(Nc2nccc(-c3ccncc3)n2)cc(OCCn2ccnc2)c1`: the IC50 was 200 nM. Molecule `Fc1cccc(Nc2nccc(-c3ccncc3)n2)c1` had a half-maximal inhibitory concentration (IC50) of 700 nM.

The molecule `Cc1ccc(-c2ccnc(Nc3cccc(N(C)C)c3)n2)s1` had an IC50 of 5700 nM. Same read-out and setting: the figure for `CN(c1ccccc1)c1nccc(-c2ccncc2)n1` is above 24000 nM; for `Cc1cccc(Nc2nccc(-c3ccccn3)n2)c1` it is 700 nM. `NS(=O)(=O)c1cccc(Nc2nccc(-c3ccccn3)n2)c1` registered a 50% inhibitory concentration (IC50) of 500 nM. `Cc1cc(C)cc(Nc2nccc(-c3cccnc3)n2)c1` displayed a half-maximal inhibitory concentration (IC50) of 800 nM. The molecule `CN(C)c1cccc(Nc2nccc(-c3cccnc3)n2)c1` yielded a 50% inhibitory concentration (IC50) of 1800 nM. Still for that read-out and setting: the figure for `Cc1cccc(Nc2nccc(-c3c[nH]c4ccccc34)n2)c1` is 2200 nM. The molecule `CCc1ccc(Nc2nccc(-c3ccccn3)n2)cc1` came in with a concentration for half-maximal inhibition (IC50) of 2100 nM. `c1cncc(-c2ccnc(Nc3cccc(-n4ccnc4)c3)n2)c1` returned an IC50 of 200 nM. On the same count and under the same terms, the figure for `CNc1ccc(Nc2nccc(-c3ccccn3)n2)cc1` is 1400 nM; for `Cc1cc(C)cc(Nc2nccc(-c3ccccn3)n2)c1` it is 100 nM; for `CCN(CC)c1ccc(Nc2nccc(-c3cc(C)oc3C)n2)cc1` it is above 24000 nM.

As for `NS(=O)(=O)c1ccc(Nc2nccc(-c3ccncc3)n2)cc1`, the IC50 turned out to be 5100 nM. Regarding `COc1cccc(Nc2nccc(-c3cc4ccccc4o3)n2)c1`, the IC50 turned out to be 2800 nM. Turning to `CCN(CC)CCOc1cccc(Nc2nccc(-c3ccccn3)n2)c1`, the half-inhibitory concentration (IC50) stood at 1200 nM. `Cc1ccccc1Nc1nccc(-c2ccncc2)n1`: the IC50 came to 3900 nM. On the same count and under the same terms, the figure for `Nc1cccc(Nc2nccc(-c3ccncc3)n2)c1` is 1000 nM. The same measure, in the same setting: the same measure for `CCN(CC)CCOc1ccc(Nc2nccc(-c3ccccn3)n2)cc1`: above 3000 nM; for `Cc1cccc(Nc2nccc(-c3ccco3)n2)c1`: 2100 nM. Still for that read-out and setting: the same measure for `CCN(CC)CCOc1ccc(Nc2nccc(-c3ccco3)n2)cc1`: 1300 nM; for `CC(=O)Nc1cccc(Nc2nccc(-c3ccncc3)n2)c1`: 2700 nM; for `COc1cccc(Nc2nccc(-c3cccs3)n2)c1`: 900 nM. The molecule `CCOC(=O)C(=O)N(c1ccccc1)c1nccc(-c2ccncc2)n1` showed a half-maximal inhibitory concentration (IC50) of 2200 nM.

The species entered for another data set is Homo sapiens. Description: In vitro inhibition of histamine release from human basophils; H= Compound interfered with the histamine assay.
Settings: not given
In kind it is functional, organism-based. Summed up: as §1
With `CNc1ccc(Nc2nccc(-c3ccncc3)n2)cc1.Cl.Cl`, the IC50 entry is “Compound interfered with the histamine assay”.

A further data set is filed under the species Homo sapiens. Description: Tested for in vitro cell leukotriene C4 release inhibition by radioimmunoassay. Format: functional, organism-based.
Settings: not given
Summed up:
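Basophils were incubated with compound and challenged. LTC4 release was measured by radioimmunoassay, with duplicate samples processed per the [3H] LTC4 RIA kit procedure. Histamine release was measured simultaneously on a second portion of the same cells. IC50 is from n = 5.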
`c1ccc(-c2ccnc(Nc3cccc(-n4ccnc4)c3)n2)nc1` had an IC50 of 205 nM.

For a further data set, the system named is Mus musculus. Description: Tested for in vivo activity in mouse by passive cutaneous anaphylaxis (PCA) test. In kind it is functional. Particulars: read-out: ID50 (the source's name). Summed up: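 Mouse passive cutaneous anaphylaxis test with oral dosing of compound. Read at times of […] after dosing. Value expressed as ID50 in mg/kg.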
In the case of `c1ccc(-c2ccnc(Nc3cccc(-n4ccnc4)c3)n2)nc1`, the ED50 was 50 mg/kg.

System in another data set: not listed separately
Description: Tested for toxic concentration in mice. Conditions: mouse, in vivo. In kind it is ADME, organism-based.
Broadly, the LD50 is the dose at which mortality reaches 50%. Molecule `c1ccc(-c2ccnc(Nc3cccc(-n4ccnc4)c3)n2)nc1` gave an LD50 of 800 mg/kg.
